From ChEMBL document CHEMBL1128272, “Stereoselective LSD-like activity in a series of d-lysergic acid amides of (R)- and (S)-2-aminoalkanes” (J Med Chem, 1995)

What was measured:
[1] = molecular target: 5-hydroxytryptamine receptor 2A (Rattus norvegicus, UniProt P14842); assay: Binding affinity was measured against 5-hydroxytryptamine 2A receptor by displacement of [3H]- ketanserin by lysergic acid amides
In short: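 Rat frontal cortex membranes from pooled male Sprague-Dawley rats, preincubated at 37 °C, in 50 mM Tris HCl (pH 7.4) with 0.5 mM Na2EDTA, 0.1% ascorbate, 10 μM pargyline and 5.7 mM CaCl2. Triplicates. Three to four experiments combined.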

Rattus norvegicus [2] = assay: Compound was tested for its effect on animals. Value reported as number of rats disrupted in trained rats at a dose of 47 (nmol/kg); type: functional
In short: (§1)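 Two-lever drug discrimination in food-restricted rats (~80% free-feeding weight) trained on FR 50 to tell saline from LSD tartrate (186 nmol/kg, 0.08 mg/kg ip, 30 min pre-session). Test drugs were given ip in saline, 1 mL/kg. Test sessions ran under extinction, ending at 50 presses on either lever. Testing required 85% training accuracy. Counts of rats tested and disrupted were recorded, plus the percentage selecting the drug lever.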

Rattus norvegicus [3] = assay: Compound was tested for its effect on animals. Value reported as number of rats disrupted in trained rats at a dose of 93 (nmol/kg); type: functional; in short: as §1
Rattus norvegicus [4] = assay: Compound was tested for its effect on animals. Value reported as number of rats disrupted in trained rats at a dose of 186 (nmol/kg); type: functional; in short: as §1
Rattus norvegicus [5] = assay: Compound was tested for its effect on animals. Value reported as number of rats disrupted in trained rats at a dose of 23 (nmol/kg); type: functional; in short: as §1
Rattus norvegicus [6] = assay: Effective dose in trained rats was determined at a dose of 12 (nmol/kg); type: functional
Rattus norvegicus [7] = assay: Compound was tested for its effect on animals. Value reported as number of rats disrupted in trained rats at a dose of 12 (nmol/kg); type: functional; in short: as §1
Rattus norvegicus [8] = assay: Percentage of animals selecting drug lever in trained rats at a dose 23 (nmol/kg); type: functional; in short: as §1
Rattus norvegicus [9] = assay: Percentage of animals selecting drug lever in trained rats at a dose 47 (nmol/kg); type: functional
In short: (§2)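 Drug-naive rats held at about 80% of free-feeding weight were trained on a two-lever FR50 food schedule to tell ip LSD tartrate (186 nmol/kg, 0.08 mg/kg) from saline, given 30 min before sessions. Test drugs were given ip in saline (1 mL/kg). Tests ran under extinction and ended at 50 presses on either lever. Rats had to hold 85% correct on training days. Read-out was % selecting the drug lever per dose.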

Rattus norvegicus [10] = assay: Percentage of animals selecting drug lever in trained rats at a dose 93 (nmol/kg); type: functional; in short: as §2
Rattus norvegicus [11] = assay: Potency in trained rats was determined with relative to reference compound […] at a dose of 12 (nmol/kg); type: functional
Rattus norvegicus [12] = assay: Percentage of animals selecting drug lever in 1-Trained rats at a dose 186 (nmol/kg); type: functional; in short: as §1
Rattus norvegicus [13] = assay: Percentage of animals selecting drug lever in trained rats at a dose 12 (nmol/kg); type: functional; in short: as §1
[14] = molecular target: T1, 5-hydroxytryptamine receptor 1A (Rattus norvegicus, UniProt P19327); assay: Binding affinity was measured against 5-hydroxytryptamine 1A receptor by displacement of [3H]8-OH-DPAT by lysergic acid amides
T1 sequence (P19327 whole entry): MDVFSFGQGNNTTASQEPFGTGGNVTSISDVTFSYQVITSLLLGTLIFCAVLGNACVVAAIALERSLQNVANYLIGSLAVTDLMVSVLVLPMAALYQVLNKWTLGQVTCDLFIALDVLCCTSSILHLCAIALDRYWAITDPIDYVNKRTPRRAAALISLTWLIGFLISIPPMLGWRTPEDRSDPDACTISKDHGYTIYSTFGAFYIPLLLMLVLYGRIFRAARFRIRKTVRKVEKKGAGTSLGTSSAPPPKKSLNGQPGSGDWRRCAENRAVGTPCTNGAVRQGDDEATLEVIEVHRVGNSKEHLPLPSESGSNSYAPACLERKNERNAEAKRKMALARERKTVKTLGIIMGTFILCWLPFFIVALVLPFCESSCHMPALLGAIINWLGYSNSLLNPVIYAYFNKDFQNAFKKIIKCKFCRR
In short: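 Rat hippocampal membranes from pooled male Sprague-Dawley rats, preincubated at 37 °C, in 50 mM Tris HCl (pH 7.4) with 0.5 mM Na2EDTA, 0.1% ascorbate and 10 μM pargyline. Competition against 0.75 nM [3H]-8-OH-DPAT for 10 min at 37 °C, then GF/C filtration and scintillation counting. Triplicates. Three to four experiments combined, analysed with EBDA/LIGAND.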

Rattus norvegicus [15] = assay: Compound was tested for its effect on animals. Value reported as number of rats disrupted in trained rats at a dose of 465 (nmol/kg); type: functional; in short: as §1
Rattus norvegicus [16] = assay: Compound was tested for its effect on animals. Value reported as number of rats disrupted in trained rats at a dose of 372 (nmol/kg); type: functional; in short: as §1
Rattus norvegicus [17] = assay: Compound was tested for its effect on animals. Value reported as number of rats disrupted in trained rats at a dose of 290 (nmol/kg); type: functional; in short: as §1
Rattus norvegicus [18] = assay: Effective dose in trained rats was determined at a dose of 47 (nmol/kg); type: functional
Rattus norvegicus [19] = assay: Percentage of animals selecting drug lever in trained rats at a dose 372 (nmol/kg); type: functional; in short: as §1
Rattus norvegicus [20] = assay: Percentage of animals selecting drug lever in trained rats at a dose 465 (nmol/kg); type: functional; in short: as §2
Rattus norvegicus [21] = assay: Percentage of animals selecting drug lever in trained rats at a dose 290 (nmol/kg); type: functional; in short: as §1
Rattus norvegicus [22] = assay: Potency in trained rats was determined with relative to reference compound […] at a dose of 186 (nmol/kg); type: functional
Rattus norvegicus [23] = assay: Compound was tested for its effect on animals. Value reported as number of rats disrupted in trained rats at a dose of 86 (nmol/kg); type: functional; in short: as §1
Rattus norvegicus [24] = assay: Compound was tested for its effect on animals. Value reported as number of rats disrupted in trained rats at a dose of 426 (nmol/kg); type: functional; in short: as §1
Rattus norvegicus [25] = assay: Compound was tested for its effect on animals. Value reported as number of rats disrupted in trained rats at a dose of 171 (nmol/kg); type: functional; in short: as §1
Rattus norvegicus [26] = assay: Compound was tested for its effect on animals. Value reported as number of rats disrupted in trained rats at a dose of 213 (nmol/kg); type: functional; in short: as §1
Rattus norvegicus [27] = assay: Effective dose in trained rats was determined at a dose of 86 (nmol/kg); type: functional, organism-based
Rattus norvegicus [28] = assay: Compound was tested for its effect on animals. Value reported as number of rats disrupted in trained rats at a dose of 128 (nmol/kg); type: functional; in short: as §1
Rattus norvegicus [29] = assay: Percentage of animals selecting drug lever in trained rats at a dose 426 (nmol/kg); type: functional; in short: as §1
Rattus norvegicus [30] = assay: Percentage of animals selecting drug lever in trained rats at a dose 86 (nmol/kg); type: functional; in short: as §2
Rattus norvegicus [31] = assay: Percentage of animals selecting drug lever in trained rats at a dose 128 (nmol/kg); type: functional; in short: as §1
Rattus norvegicus [32] = assay: Percentage of animals selecting drug lever in trained rats at a dose 171 (nmol/kg); type: functional; in short: as §1
Rattus norvegicus [33] = assay: Percentage of animals selecting drug lever in trained rats at a dose 213 (nmol/kg); type: functional; in short: as §1
Rattus norvegicus [34] = assay: Percentage of animals selecting drug lever in trained rats at a dose 186 (nmol/kg); type: functional; in short: as §1
Rattus norvegicus [35] = assay: Effective dose in trained rats was determined at a dose of 186 (nmol/kg); type: functional

Sequence of 5-hydroxytryptamine receptor 2A (P14842 whole entry): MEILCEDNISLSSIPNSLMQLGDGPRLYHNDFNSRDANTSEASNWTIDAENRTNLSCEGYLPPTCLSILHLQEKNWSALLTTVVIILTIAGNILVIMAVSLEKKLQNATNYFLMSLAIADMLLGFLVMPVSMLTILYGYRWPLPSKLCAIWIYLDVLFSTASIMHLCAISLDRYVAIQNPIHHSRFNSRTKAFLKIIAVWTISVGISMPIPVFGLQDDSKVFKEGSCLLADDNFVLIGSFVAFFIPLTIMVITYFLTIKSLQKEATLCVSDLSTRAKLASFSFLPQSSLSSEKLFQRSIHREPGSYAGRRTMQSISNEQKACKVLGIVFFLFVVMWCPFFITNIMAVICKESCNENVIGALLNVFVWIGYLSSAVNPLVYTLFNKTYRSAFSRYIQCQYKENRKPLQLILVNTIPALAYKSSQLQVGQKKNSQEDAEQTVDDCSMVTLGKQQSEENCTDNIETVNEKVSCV

Structure (SMILES): CC[C@@H](C)NC(=O)[C@@H]1C=C2c3cccc4[nH]cc(c34)C[C@H]2N(C)C1 [listing 1 of 2 here]
- Ki [1]: 8.8 nM
- D (Rattus norvegicus [2]): 0%
- D (Rattus norvegicus [3]): 0%
- D (Rattus norvegicus [4]): 0%
- D (Rattus norvegicus [5]): 0%
- ED50 (Rattus norvegicus [6]): 0.033 µmol/kg
- D (Rattus norvegicus [7]): 0%
- SDL (Rattus norvegicus [8]): 50%
- SDL (Rattus norvegicus [9]): 75%
- SDL (Rattus norvegicus [10]): 75%
- Potency (Rattus norvegicus [11]): 1.45
- SDL (Rattus norvegicus [12]): 88%
- SDL (Rattus norvegicus [13]): 13%

Structure (SMILES): CC[C@@H](C)NC(=O)[C@@H]1C=C2c3cccc4[nH]cc(c34)C[C@H]2N(C)C1 [listing 2 of 2 here]
- Ki [14]: 4.6 nM
- Ki [1]: 34 nM
- D (Rattus norvegicus [15]): 10%
- D (Rattus norvegicus [2]): 10%
- D (Rattus norvegicus [3]): 0%
- D (Rattus norvegicus [16]): 0%
- D (Rattus norvegicus [4]): 27%
- D (Rattus norvegicus [17]): 10%
- ED50 (Rattus norvegicus [18]): 0.124 µmol/kg
- SDL (Rattus norvegicus [19]): 75%
- SDL (Rattus norvegicus [20]): 100%
- SDL (Rattus norvegicus [10]): 50%
- SDL (Rattus norvegicus [21]): 67%
- Potency (Rattus norvegicus [22]): 0.39

Structure (SMILES): CCCCCC(C)NC(=O)[C@@H]1C=C2c3cccc4[nH]cc(c34)C[C@H]2N(C)C1 (stereo partly specified)
- Ki [14]: 14 nM
- Ki [1]: 357 nM

Structure (SMILES): CCCC[C@@H](C)NC(=O)[C@@H]1C=C2c3cccc4[nH]cc(c34)C[C@H]2N(C)C1
- Ki [14]: 0.32 nM
- Ki [1]: 16 nM
- D (Rattus norvegicus [23]): 10%
- D (Rattus norvegicus [24]): 0%
- D (Rattus norvegicus [25]): 0%
- D (Rattus norvegicus [26]): 27%
- ED50 (Rattus norvegicus [27]): Weak activity
- D (Rattus norvegicus [28]): 0%
- SDL (Rattus norvegicus [29]): 0%
- SDL (Rattus norvegicus [30]): 22%
- SDL (Rattus norvegicus [31]): 40%
- SDL (Rattus norvegicus [32]): 55%
- SDL (Rattus norvegicus [33]): 50%

Structure (SMILES): CCN(CC)C(=O)[C@@H]1C=C2c3cccc4[nH]cc(c34)C[C@H]2N(C)C1 [LYSERGIDE]
- D (Rattus norvegicus [4]): 0%
- Potency (Rattus norvegicus [22]): 1
- SDL (Rattus norvegicus [34]): 100%
- ED50 (Rattus norvegicus [35]): 0.048 µmol/kg
